According to ChEMBL document CHEMBL5108057, “Development of MAO-A and 5-HT2AR Dual Inhibitors with Improved Antidepressant Activity” (J Med Chem, 2022):
Activity calls are given as the source filed them. The calls are words filed in the database; no cut-off is given here.

Experiments:
[1] = AUC(0 to 24 hrs) in Sprague-Dawley rat at 10 mg/kg, IG measured upto 1440 mins by LC-MS/MS analysis; type: ADME, organism-based; parameters: time < 1440 min, dose 10 mg/kg, route ig; details: in vivo, po
Mus musculus [2] = assay: Antidepressant activity in chronic unpredictable mild stress ICR mouse model assessed as increase in total distance traveled at 10 to 20 mg/kg administered for 2 weeks by open field test; type: functional, organism-based; details: dose 10-20 mg/kg
How it was run: (§1)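 ICR mice received CUMS for 4 weeks: 11 stressors given randomly twice daily, 42 days in total. OFT: 5 min session scoring distance, speed, rearing and dejection. FST/TST: 6 min, with immobility scored over the last 4 min. Sucrose preference test was also run. Mean ± SD, n = 6.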

[3] = Half life in Sprague-Dawley rat at 10 mg/kg, IG measured upto 1440 mins by LC-MS/MS analysis; type: ADME, organism-based; details: in vivo, po
Mus musculus [4] = assay: Antidepressant activity in chronic unpredictable mild stress ICR mouse model assessed as decrease in immobility time at 10 to 20 mg/kg measured after 2 weeks by forced swimming test; type: functional, organism-based; details: dose 10-20 mg/kg; how it was run: as §1
Mus musculus [5] = assay: Antidepressant activity in reserpine-induced ICR mouse model assessed as decrease in number of dejection at 10 to 20 mg/kg pretreated with reserpine for 3 days followed by compound addition on day 4 to 10 by open field test; type: functional, organism-based; details: dose 10-20 mg/kg, time 6.0 day
How it was run: (§2)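 Body weight was recorded daily. OFT: 5 min session scoring distance, speed, rearing and dejection. FST and TST: 6 min, with immobility scored over the last 4 min. Mean ± SD, n = 6; one-way ANOVA and t-test.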

[6] = Inhibition of 5-HT2AR mRNA expression in zebra fish AB assessed as fold decrease in 2 delta delta CT level at 1 uM by RT-qPCR method relative to control; type: functional, Danio rerio
How it was run: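 Total RNA from zebrafish was extracted with Trizol and reverse-transcribed with MMLV. SYBR Green qPCR: 95 °C 2 min; 40 cycles of 95, 60 and 72 °C, 30 s each; then 72 °C for 5 min. 5-HT2AR was normalized to GAPDH by the 2^−ΔΔCT method; mean ± SD, n = 3.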

Mus musculus [7] = assay: Antidepressant activity in reserpine-induced ICR mouse model assessed as reduction in immobility time at 10 to 20 mg/kg pretreated with reserpine for 3 days followed by compound addition on day 4 to 10 by tail suspension test; type: functional, organism-based; details: dose 10-20 mg/kg, time 6.0 day; how it was run: as §2
Mus musculus [8] = assay: Antidepressant activity in reserpine-induced ICR mouse model assessed as increase in total distance traveled at 10 to 20 mg/kg pretreated with reserpine for 3 days followed by compound addition for 1 week by open field test; type: functional, organism-based; details: dose 10-20 mg/kg, time 1.0 weeks; how it was run: as §2

AUC(0-t) at 24 h [1]: 491 ng·h/mL
half-life [3]: 5.22 h
Compound: O=C1c2ccccc2-c2nccc3cc(OCCCCCN4CCN(c5ccccc5F)CC4)cc1c23
Activity (Mus musculus [2]): Active
Activity (Mus musculus [4]): Active
Activity (Mus musculus [5]): Active
fold change (FC) [6]: 0.014
Activity (Mus musculus [7]): Active
Activity (Mus musculus [8]): Active
